Tests used:
Rattus norvegicus [1] = assay: Antihypertensive activity in spontaneously hypertensive rats after peroral administration,; format: functional
Summary of the method: (§1)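 SHR, 3-day test. After about 20 min prewarming at 37 °C, indirect systolic pressure by tail cuff at 0 (control), 22, 24, 26 and 46 h. Oral dosing at 0 and 22 h, at 100 mg/kg unless footnoted otherwise. Groups of five rats; maximum mean fall from the control reading is rated in bands (<25, 25-34, 35-44, ≥45 mmHg).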

Rattus norvegicus [2] = assay: Vasodilator activity in ganglion blocked rats. Values denote percent change in mean arterial blood pressure 30 minutes after dosing rats at 3 mg/kg intravenously; format: functional; details: route intravenous
Summary of the method: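 Male Wistar rats (275-450 g), urethane 800 mg/kg plus chloralose 60 mg/kg ip, then chlorisondamine 2.5 mg/kg ip for ganglion block. Angiotensin II infused iv at 0.25 or 0.35 μg/min to a new steady pressure. Drug given iv over 3 min; femoral mean arterial pressure recorded at 30 min as % change ± SEM.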

Rattus norvegicus [3] = assay: Antihypertensive activity in spontaneously hypertensive rats after peroral administration; format: functional; summary of the method: as §1
Rattus norvegicus [4] = species on record: Rattus norvegicus; assay: Intrinsic sympathomimetic action in reserpinized rats; format: functional
Summary of the method: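 Reserpinized rats given 0.3 mg/kg iv. Read-out is increase in heart rate (bpm), mean ± SEM, n = 3-6.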

[5] = molecular target: T1, Adrenergic receptor beta (Rattus norvegicus) (UniProt P18090+P10608+P26255); assay: Beta-adrenergic receptor blockade activity in conscious normotensive rats at a dose of 0.5 mg/kg; format: functional, organism-based; parameters: dose 0.5 mg/kg
Rattus norvegicus [6] = assay: The compound was tested for antihypertensive activity in spontaneously hypertensive rats after peroral administration. Activity value is 35-44 mmHg; format: functional; summary of the method: as §1
Rattus norvegicus [7] = assay: The compound was tested for antihypertensive activity in spontaneously hypertensive rats after peroral administration, Activity value is <25 mmHg; format: functional; summary of the method: as §1
[8] = molecular target: T1, Adrenergic receptor beta (Rattus norvegicus); assay: The compound was tested for beta-adrenergic receptor blockade activity in conscious normotensive rats at a dose of 2 mg/kg; format: functional, organism-based; parameters: dose 2 mg/kg
Rattus norvegicus [9] = assay: The compound was tested for antihypertensive activity in spontaneously hypertensive rats after peroral administration, dosed at 30 mg/kg; format: functional; details: route oral
Summary of the method: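 Conscious spontaneously hypertensive rats, groups of five per compound. Given orally at 0 and 22 h. Before tail-cuff readings, rats were prewarmed to 37 °C for about 20 min. Indirect systolic pressure was read at 0 (control), 22, 24, 26 and 46 h. Activity was scored from the maximum mean fall from control: under 25 mmHg (±), 25-34 (+), 35-44 (++), 45 mmHg and over (+++).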

| SMILES | Delta MAP (Rattus norvegicus [2]) | Actvity (Rattus norvegicus [3]) | Activity (Rattus norvegicus [4]) | also measured |
| --- | --- | --- | --- | --- |
| Cc1cccc(C)c1OCC(O)CNC(C)(C)Cc1c[nH]c2ccccc12 (configuration not stated) | -4% | – | – | Actvity (Rattus norvegicus [1]): <25 mmHg |
| CC(C)(Cc1c[nH]c2ccccc12)NCC(O)COc1ccccc1C(F)(F)F (configuration not stated) | -34% | 44 mmHg | 88 beats min-1 | – |
| Cc1cccc(OCC(O)CNC(C)(C)Cc2c[nH]c3ccccc23)c1C (configuration not stated) | 8% | – | – | inhibition [5]: 79%; Actvity (Rattus norvegicus [6]): 44 mmHg |
| CC(C)(Cc1c[nH]c2ccccc12)NCC(O)COc1ccccc1F (configuration not stated) | -33% | – | – | Actvity (Rattus norvegicus [7]): <25 mmHg; inhibition [5]: 58% |
| Cc1cc(S(C)(=O)=O)ccc1OCC(O)CNC(C)(C)Cc1c[nH]c2ccccc12 (configuration not stated) | -8% | <25 mmHg | – | – |
| CC(C)(Cc1c[nH]c2ccccc12)NCC(O)COc1ccccc1C#N (configuration not stated) [BUCINDOLOL] | -26% | 45 mmHg | 77 beats min-1 | inhibition [8]: 71% |
| CC(C)NCC(O)COc1cccc2ccccc12 (configuration not stated) [PROPRANOLOL] | – | <25 mmHg | – | – |
| Cc1ccccc1OCC(O)CNC(C)(C)Cc1c[nH]c2ccccc12 (configuration not stated) | -18% | 34 mmHg | 100 beats min-1 | – |
| Cc1cc(Cl)ccc1OCC(O)CNC(C)(C)Cc1c[nH]c2ccccc12 (configuration not stated) | 11% | – | – | – |
| CC(C)(Cc1c[nH]c2ccccc12)NCC(O)COc1ccccc1C1CCCCC1 (configuration not stated) | 18% | <25 mmHg | – | – |
| Cc1ccc(OCC(O)CNC(C)(C)Cc2c[nH]c3ccccc23)c(C)c1 (configuration not stated) | 13% | 34 mmHg | – | – |
| CC(C)(Cc1c[nH]c2ccccc12)NCC(O)COc1ccccc1C(N)=O (configuration not stated) | -25% | 44 mmHg | 74 beats min-1 | – |
| CSc1ccccc1OCC(O)CNC(C)(C)Cc1c[nH]c2ccccc12 (configuration not stated) | -29% | – | – | – |
| CC(C)NCC(O)COc1cccc2[nH]ccc12 (configuration not stated) [PINDOLOL] | -32% | – | 120 beats min-1 | Actvity (Rattus norvegicus [9]): <25 mmHg |
| CCC(C)c1ccccc1OCC(O)CNC(C)(C)Cc1c[nH]c2ccccc12 (configuration not stated) | 22% | – | -8 beats min-1 | Actvity (Rattus norvegicus [1]): <25 mmHg |
| CC(C)(Cc1c[nH]c2ccccc12)NCC(O)COc1ccccc1-c1ccccc1 (configuration not stated) | 12% | – | – | Actvity (Rattus norvegicus [1]): <25 mmHg |
| CC(C)(Cc1c[nH]c2ccccc12)NCC(O)COc1ccccc1 (configuration not stated) | -26% | <25 mmHg | 141 beats min-1 | – |
| CC(C)(Cc1c[nH]c2ccccc12)NCC(O)COc1ccccc1[N+](=O)[O-] (configuration not stated) | -38% | <25 mmHg | 106 beats min-1 | – |
| CC(C)(Cc1c[nH]c2ccccc12)NCC(O)COc1ccccc1N (configuration not stated) | -11% | 44 mmHg | 105 beats min-1 | – |

Source: ChEMBL document CHEMBL1121405, “Antihypertensive indole derivatives of phenoxypropanolamines with beta-adrenergic receptor antagonist and vasodilating activity” (1980)
